Screening results as filed in PubChem BioAssay.
Redox H2O2 prof – compounds producing H2O2 with reducing agent – biochemical, NIH compound library profiling, artefact control for MLSCN library redox annotation, primary screen; AID 878, 2007; activation, % at 10 µM; DTT-dependent redox cycling H2O2, phenol red/HRP absorbance; 100% = 100 µM peroxide control, 0% = buffer; 0.03% of 200,000 active;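 active means activation of at least 50% relative to the plate's high and low controls in the primary single-dose screen; inactive means activation below 50%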;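 further: compound incubated with DTT at 0.8 mM final as the reducing agent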
Diaphorase inh – diaphorase inhibitors and chemical oxidizers, primary screen, counter-screen for diaphorase-coupled primary assays, biochemical, uHTS, resorufin fluorescence | diaphorase resazurin-to-resorufin fluorescence, NADH, 16 min; bacterial (C. kluyveri) enzyme, not human | inhibition, % at 20 µM | 0.69% of 190,000 active;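 active means primary screen inhibition at 20 µM above a set limit, cut at about 50% in these data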
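Assay system: diaphorase enzyme from Clostridium kluyveri; Input: enzyme working solution with 0.14 U/mL diaphorase; Timing: 16 min at room temperature; Technique: resorufin fluorescence, excitation 544 nm, emission 590 nm; Benchmarks: positive control minus NADH, DMSO neutral control.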
PMI act – activators of human PMI, primary screen, biochemical, fluorescence intensity, near-Km mannose 6-phosphate. purified human PMI, coupled resazurin fluorescence, 20 min; hits give high values; 1 = vehicle control, 0 substrate-free wells. activation factor at 20 µM. 0.005% of 190,000 active;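 active means activation factor of 2 or more at 20 µM, relative to plate controls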
Target sequence (P34949 whole entry, looked up): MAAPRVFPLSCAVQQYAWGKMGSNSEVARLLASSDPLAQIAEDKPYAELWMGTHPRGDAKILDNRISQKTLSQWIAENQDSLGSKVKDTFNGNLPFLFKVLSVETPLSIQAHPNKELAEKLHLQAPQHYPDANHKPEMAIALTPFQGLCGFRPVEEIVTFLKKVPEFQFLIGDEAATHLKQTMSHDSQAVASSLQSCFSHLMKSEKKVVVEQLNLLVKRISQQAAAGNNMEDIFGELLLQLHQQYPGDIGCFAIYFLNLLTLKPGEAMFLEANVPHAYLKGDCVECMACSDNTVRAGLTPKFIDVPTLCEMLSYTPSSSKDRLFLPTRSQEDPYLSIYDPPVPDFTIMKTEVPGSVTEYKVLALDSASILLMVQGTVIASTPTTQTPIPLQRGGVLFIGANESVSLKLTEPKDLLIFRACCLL
Diaphorase act – compounds boosting diaphorase resazurin reduction – biochemical, uHTS, resorufin fluorescence, counter-screen for diaphorase-coupled primary assays, primary screen. activation factor at 20 µM. Diaphorase/resazurin coupled assay, 16 min; hits give high values; 1 = vehicle wells, 0 = NADH-free wells. 0.005% of 190,000 active;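 active means diaphorase activity raised at least twofold by the compound at 20 µM; inactive means activation factor below 2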
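Measured by – red resorufin fluorescence at 544/590 nm excitation/emission · Test system – Clostridium kluyveri diaphorase, purified enzyme · Incubation – reaction time 16 min, room temperature · Buffer or medium – 50 mM HEPES pH 7.4 with 4.542 mM MgCl2, 0.005% Tween 20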
G6PDH counter – L. mesenteroides G6PDH inhibitors, counter-screen for G6PDH-coupled screening assays, biochemical, Leuconostoc mesenteroides enzyme | Purified L. mesenteroides G6PDH, diaphorase/resazurin coupled fluorescence, 45 min | 0.12% of 200,000 active | glucose-6-phosphate dehydrogenase [Leuconostoc mesenteroides] | inhibition, % at 5 µM; in the data active means inhibition above about 50%
PMI act hi M6P – human PMI activators, high substrate, primary screen, biochemical, fluorescence intensity, near-saturating mannose 6-phosphate; Mannose-6-phosphate isomerase (Homo sapiens), P34949; coupled PMI enzyme assay, resazurin fluorescence, 20 min; hits give high values; 1 = untreated enzyme, 0 = substrate-free blank; activation factor at 20 µM; 0.34% of 190,000 active; AID 1216, 2008;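 active means activation factor of 2 or more at 20 µM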
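Test system: Human PMI in coupled enzyme assay | Input: 15 ng/mL PMI | Medium: HEPES-buffered pH 7.4 with magnesium and detergent | Compound: One concentration, 20 µM, in 1% DMSO | Incubation: Enzyme reaction with compound 20 min at room temperature | Detection: Diaphorase-driven resazurin-to-resorufin fluorescence, excitation 544, emission 590 nm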
Hits are given with their value; . = inactive; / = not tested or not shown. An excerpt weighted towards active compounds, which were near 1.1% of everything screened.

SMILES	Redox H2O2 prof	Diaphorase inh	PMI act	Diaphorase act	G6PDH counter	PMI act hi M6P
Cc1ccc2sc(NNC(=O)c3cc(=O)c4ccccc4o3)nc2c1C	.	57.6	.	.	.	.
COc1ccc(/C=C/C(=O)NC(=S)NNC(=O)c2cccnc2)cc1OC	.	82	.	.	.	.
Cc1cc(-c2nc3c4c5c(sc4[nH]c(=O)n3n2)CCC5)c(C)o1	.	57	.	.	.	.
Nc1cccnc1Sc1ccc([N+](=O)[O-])cn1	.	50	.	.	.	.
CC(=O)c1cc(NC(=O)c2ccccc2)c(=O)oc1C	.	.	.	.	.	2.1
COCCN=C1Sc2nc3ccc(C)cc3cc2CN1Cc1ccco1	.	.	.	.	.	2.1
CC(=O)c1cc(NC(=O)c2ccc(C)cc2)c(=O)oc1C	.	.	.	.	.	.
Cc1ccc(NC(=O)CN2C(=O)S/C(=C\c3ccc(-c4cccc(C(=O)O)c4C)o3)C2=O)cc1C	.	110	.	.	.	.
Cc1cccc2sc(NNC(=O)c3cc(=O)c4ccccc4o3)nc12	.	.	.	.	.	.
CCCCC(=O)c1ccc(O)cc1O	.	/	/	/	/	/
Oc1ccccc1/C=N/Nc1ccccc1	.	.	.	.	.	2.3
CCOC(=O)/C(C#N)=C\C1=C(N2CCOCC2)CC(C)(C)OC1	.	.	.	.	.	.
COc1cc(CN2CCNC(=O)C2CC(=O)N2CCCO2)cc(OC)c1 (stereo unspecified)	.	/	/	/	.	/
COc1cc(/C=C2\SC(=O)N(Cc3ccc(Cl)cc3)C2=O)cc([N+](=O)[O-])c1O	.	87	.	.	.	.
CC(C)C[C@H](NC(=O)c1nc[nH]c1C(=O)NC1CCN(C(=O)OC(C)(C)C)CC1)C(=O)OCc1ccccc1	.	.	.	.	.	.
Cc1ccc(-c2onc3ccc(C4OCCO4)cc23)cc1	.	.	.	.	.	.
COc1ccc(CCNC(=O)C(=O)NCc2ccccn2)cc1	.	.	.	.	.	.
Cc1ccc(C)c2[nH]c(=O)c(C(c3nnnn3Cc3ccco3)N3CCc4ccccc4C3)cc12 (stereo unspecified)	.	57	.	.	.	.
CCOC(=O)c1ccc(NC(=O)C(=O)NCc2ccco2)cc1	.	.	.	.	.	.
O=c1[nH]c2ccccc2c2nc3ccccn3c12	.	.	.	.	.	.
Cc1ccc(-c2cc(-c3n[nH]c(=S)o3)c3ccccc3n2)cc1	.	.	.	.	.	2.2
C=CCOc1c(OC)cc(/C=N/Nc2cccc(C(=O)O)c2)c(Br)c1Br	.	.	.	.	.	2.4
Cn1cnnc1SCC(=O)c1ccc(O)c(O)c1	.	.	.	.	.	.
CC(=O)C1C(=O)c2c(cccc2[N+](=O)[O-])C1=Nc1ccc(S(N)(=O)=O)cc1 (stereo unspecified)	.	.	.	.	.	.
C/C(=N\Nc1ccc(Cl)cc1)c1c(O)cc(C)oc1=O	.	.	.	.	.	2.6
SMILES	Redox H2O2 prof	Diaphorase inh	PMI act	Diaphorase act	G6PDH counter	PMI act hi M6P
COc1ccc(N=C(NN)c2ccc3ccccc3n2)cc1	.	.	.	.	.	2.3
Cn1c(/C=C(\C#N)C(N)=S)ccc1-c1ccc(Br)cc1	.	.	.	.	.	.
O=C(NC1CCCCC1)C(c1ccc(O)c(O)c1)N(C(=O)Cn1nnc2ccccc21)c1cccc(O)c1 (stereo unspecified)	.	56	.	.	.	.
Cc1ccc(N2C(=O)[C@@H]3[C@H](C2=O)C2CCCN2[C@@H]3C(=O)c2ccccc2)cc1 (stereo partly specified)	.	.	.	.	.	2
COc1ccccc1-c1nnc2n1N=C(c1ccc(O)c(O)c1)CS2	.	51	.	.	.	.
CC(C)CC(C(=O)Nc1oc(-c2ccco2)c(-c2ccco2)c1C#N)N1C(=O)c2ccccc2C1=O (stereo unspecified)	.	56	/	.	.	/
CCCCCn1c(NC(=O)c2ccco2)c(S(=O)(=O)c2ccc(C)cc2)c2nc3ccccc3nc21	.	.	.	.	.	.
COc1cc2c(cc1OC)C(c1ccccc1)N(C(=O)CCl)CC2 (stereo unspecified)	.	.	.	.	.	.
CCCCC(=O)Nc1ccc(C(=O)NNC(=O)c2ccc(C)c(Br)c2)cc1	.	.	.	.	.	.
O=C(CSc1nnnn1-c1ccc(F)cc1)c1ccc(O)c(O)c1	.	50.1	.	.	.	.
COc1ccccc1-n1cc([C@@H]2C[C@H]3CN(c4ccccc4)C(=O)[C@]34CCCN24)cn1	.	.	.	.	.	.
CC(C)(C)OC(=O)[C@H](Cc1ccccc1)NC(=O)c1nc[nH]c1C(=O)NC1CCN(C(=O)OC(C)(C)C)CC1	.	52	.	.	.	.
O=C(/C=C/c1cccc(Oc2ccccc2)c1)N1CCOCC1	.	.	.	.	.	.
O=C(CC1Nc2c3ccccc3nc(=S)n2C1=O)NC1CCCCC1 (stereo unspecified)	.	.	.	.	.	.
O=C1NC(=O)C2(COC(c3cccnc3)OC2)S1 (stereo unspecified)	.	.	.	.	.	.
OCCC#Cc1ccc(CN2CCN(C3CCCCC3)C(CCO)C2)cc1 (stereo unspecified)	.	.	.	.	.	.
Cc1ccc(NC2Sc3ccccc3NC2=O)cc1 (stereo unspecified)	.	.	.	.	.	2.1
COc1cc(C)ccc1OCCOCCOc1cccc2ccc(C)nc12	.	.	.	.	.	.
S=C(NCCc1ccccc1)N1CCN(C23CC4CC(CC(C4)C2)C3)CC1	.	.	.	.	.	.
NNC(=O)c1ccc2c(c1)S(=O)(=O)NNC2=O	.	.	.	.	.	2.9
O=C(Nc1ccccc1)OC1CCC2CC1CCC2OC(=O)Nc1ccccc1 (stereo unspecified)	.	.	.	.	.	.
